Columns and labels:
[1] = folding enthalpy; higher = less favourable; fluorescence melt of hairpins on a sequencing array, two-state fit; conditions: sodium 0.088 M
Procedure, shortened: (§1)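 Folding enthalpy and melting temperature come from bootstrapped two-state fits to Cy3 fluorescence of library hairpins carrying annealed Cy3 and quencher oligos on a sequenced MiSeq flow cell. Imaging was done in 50 mM Na-HEPES pH 8.0, 25 mM NaCl, stepping by 2.5 °C up to 60 °C, and signals were normalised to pre-quench Cy3 and to control constructs. Results of four replicates were combined by inverse variance, and fitted temperatures were raised by 9.35 °C to match UV melts.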

[2] = melting temperature; fluorescence melt of hairpins on a sequencing array, two-state fit, raised by 9.35 °C to match UV melts; conditions: sodium 0.088 M
Procedure, shortened: as §1

Row | Sequence | folding enthalpy [1] [kcal/mol] | Tm [2] [°C]
1 | GATCAGAGTTCTGATC ((((((....)))))) | -36.6 | 50.5
2 | GATCAGATGACTGATC ((((((....)))))) | -35.3 | 47.8
3 | GATCAGATGTCTGATC ((((((....)))))) | -41.8 | 49.7
4 | GATCAGATTTCTGATC ((((((....)))))) | -41 | 52.9
5 | GATCAGCACACTGATC ((((((....)))))) | -32.3 | 53.4
6 | GATCAGCACTCTGATC ((((((....)))))) | -30.8 | 49.9
7 | GATCAGCAGTCTGATC ((((((....)))))) | -34.4 | 48.8
8 | GATCAGCCACCTGATC ((((((....)))))) | -33.8 | 49.6
9 | GATCAGCCCCCTGATC ((((((....)))))) | -36.2 | 48.2
10 | GATCAGCCGCCTGATC ((((((....)))))) | -32.5 | 50.5
11 | GATCAGCCGCTGATC ((((((...)))))) | -41 | 48.7
12 | GATCAGCCGTCTGATC ((((((....)))))) | -43.6 | 51.6
13 | GATCAGCGCCCTGATC ((((((....)))))) | -39.5 | 49
14 | GATCAGCGCTCTGATC ((((((....)))))) | -33.9 | 50.4
15 | GATCAGCGGACTGATC ((((((....)))))) | -33.9 | 50.3
16 | GATCAGCGGGCTGATC ((((((....)))))) | -38.8 | 63.8
17 | GATCAGCTATCTGATC ((((((....)))))) | -34.7 | 49.3
18 | GATCAGCTCACTGATC ((((((....)))))) | -31.9 | 52.2
19 | GATCAGCTCCCTGATC ((((((....)))))) | -32.3 | 49.1
20 | GATCAGCTCTCTGATC ((((((....)))))) | -36.9 | 49.3
21 | GATCAGCTGACTGATC ((((((....)))))) | -37.6 | 51.5
22 | GATCAGCTTGCTGATC ((((((....)))))) | -47.5 | 68.8
23 | GATCAGGAGCTGATC ((((((...)))))) | -32.3 | 46.5
24 | GATCAGGATCCTGATC ((((((....)))))) | -53.1 | 54.3

Row | Sequence | folding enthalpy [1] [kcal/mol] | Tm [2] [°C]
25 | GATCAGGCCCCTGATC ((((((....)))))) | -46.1 | 53.1
26 | GATCAGGCGCCTGATC ((((((....)))))) | -52.1 | 60.8
27 | GATCAGGCGTCTGATC ((((((....)))))) | -39.3 | 51
28 | GATCAGGCTACTGATC ((((((....)))))) | -43.8 | 57.4
29 | GATCAGGGAAACCCGATC ((((.((....)).)))) | -26.1 | 43
30 | GATCAGGGAAACCTGATC (((((((....))))))) | -41.8 | 59
31 | GATCAGGTCCTGATC ((((((...)))))) | -35.2 | 51.9
32 | GATCAGGTCGCTGATC ((((((....)))))) | -43 | 53.3
33 | GATCAGGTGACTGATC ((((((....)))))) | -46.4 | 54.9
34 | GATCAGGTGGCTGATC ((((((....)))))) | -31.6 | 50.5
35 | GATCAGTACACTGATC ((((((....)))))) | -36.4 | 54.7
36 | GATCAGTACCCTGATC ((((((....)))))) | -35.6 | 49.4
37 | GATCAGTACCTGATC ((((((...)))))) | -44.9 | 48.9
38 | GATCAGTATACTGATC ((((((....)))))) | -45 | 54.3
39 | GATCAGTCATCTGATC ((((((....)))))) | -35.4 | 51.1
40 | GATCAGTCCCTGATC ((((((...)))))) | -46.5 | 50.3
41 | GATCAGTCCTCTGATC ((((((....)))))) | -39.7 | 51.1
42 | GATCAGTCGGCTGATC ((((((....)))))) | -46.8 | 51.5
43 | GATCAGTCTACTGATC ((((((....)))))) | -49.8 | 54.2
44 | GATCAGTGCGCTGATC ((((((....)))))) | -44.1 | 56.6
45 | GATCAGTGTGCTGATC ((((((....)))))) | -52.8 | 56.6
46 | GATCAGTTATCTGATC ((((((....)))))) | -34.2 | 52.1
47 | GATCAGTTCTCTGATC ((((((....)))))) | -42.1 | 52.1
48 | GATCAGTTGACTGATC ((((((....)))))) | -37.3 | 53.5

— the array DNA melting data of Ke et al. (doi:10.1101/2024.01.08.574731)
